Tests used:
Type in all cases: functional
[1] = system: Streptococcus pneumoniae; assay: In vivo efficacy against Streptococcus pneumoniae ATCC 6303 in mouse protection test after s.c. administration.
Procedure, shortened: (§1)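 Mouse protection model: mice infected intravenously with 100-fold LD50 of the organism. Compound given by subcutaneous injection or oral gavage at 1 and 5 h after infection, over a dose range. Deaths tracked for 7 days post-inoculation. ED50 is the dose giving 50% survival of treated mice over the trial.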

[2] = system: Mus musculus; assay: In vivo efficacy against Streptococcus pneumoniae ATCC 6303 in mouse protection test […].; procedure, shortened: as §1
[3] = system: Escherichia coli; assay: In vivo efficacy against Escherichia coli JUHL in mouse protection test after subcutaneous administration; procedure, shortened: as §1
[4] = system: Pseudomonas aeruginosa; assay: In vivo efficacy against Pseudomonas aeruginosa 5007 in mouse protection test after administration by oral gavage; details: Pseudomonas aeruginosa, po; read-out: ED50; procedure, shortened: as §1
[5] = system: Escherichia coli; assay: In vivo efficacy against Escherichia coli JUHL in mouse protection test after p.o. administration.; procedure, shortened: as §1
[6] = system: Staphylococcus aureus; assay: In vivo efficacy against Staphylococcus aureus NCTC 10649M in mouse protection test after p.o. administration.; procedure, shortened: as §1
[7] = system: Mus musculus; assay: In vivo efficacy against Staphylococcus aureus NCTC 10649M in mouse protection test after sub cutaneous administration; procedure, shortened: as §1
[8] = system: Pseudomonas aeruginosa; assay: In vivo efficacy against Pseudomonas aeruginosa 5007 in mouse protection test after subcutaneous administration; details: Pseudomonas aeruginosa, sc; read-out: ED50; procedure, shortened: as §1

`Cc1c(N2CC[C@H](C)C(N)C2)c(F)cn2c(=O)c(C(=O)O)cc(C3CC3)c12` (single isomer, unassigned) was tested, and the ED50 [1] was 8 mg/kg, the ED50 [2] was 5.2 mg/kg and the ED50 [3] was 2 mg/kg. The ED50 [4] was greater than 50 mg/kg, the ED50 [5] was 12.5 mg/kg and the ED50 [6] was 6.3 mg/kg. It also gave an ED50 [7] of 1.2 mg/kg and an ED50 [8] greater than 32 mg/kg.
